From ChEMBL document CHEMBL1155233, “Structure mechanism insights and the role of nitric oxide donation guide the development of oxadiazole-2-oxides as therapeutic agents against schistosomiasis” (J Med Chem, 2009)
≈ marks a conversion by molar mass, not a printed value. Calls of active or inactive are those of the source. The calls are words filed in the database; no cut-off is given here.

Tests used:
Caco-2 [1] = assay: Apparent permeability from basolateral to apical side of human Caco-2 cells
Schistosoma mansoni [2] = assay: Antischistosomal activity against Schistosoma mansoni assessed as induction of parasite mortality after 16 hrs; assay type: functional; design: concentration or dose not given beside the values
Method in brief: (§1)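 Cultured ex vivo worms were exposed to 10 μM compound. Worm effects were scored by visual examination at time points over a 72 h time-course.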

[3] = Solubility by quantitative nitrogen detection based method
Caco-2 [4] = assay: Apparent permeability from apical to basolateral side of human Caco-2 cells
[5] = Metabolic stability in human liver microsomes assessed as compound remaining over 60 mins in absence of NADPH; assay type: ADME, Microsome; details: read-out: Stability
[6] = Distribution coefficient, log D of the compound; details: octanol/water
[7] = Reactivity with cysteine at 0.1 mM in 0.1M phosphate buffer assessed as amount of compound unreacted by HPLC
Schistosoma mansoni [8] = assay: Antischistosomal activity against Schistosoma mansoni assessed as parasite killing after 4 hrs; assay type: functional; method in brief: as §1
Schistosoma mansoni [9] = assay: Antischistosomal activity against Schistosoma mansoni assessed as induction of parasite mortality after 24 hrs; assay type: functional; design: concentration or dose not given beside the values; method in brief: as §1
Schistosoma mansoni [10] = assay: Antischistosomal activity against Schistosoma mansoni assessed as parasite killing after 2 hrs; assay type: functional, organism-based; method in brief: as §1
[11] = Metabolic stability in human liver microsomes assessed as compound remaining over 60 mins in presence of NADPH; assay type: ADME, Microsome; details: read-out: Stability
Schistosoma mansoni [12] = assay: Antischistosomal activity against Schistosoma mansoni assessed as induction of parasite mortality after 48 hrs; assay type: functional; design: concentration or dose not given beside the values; method in brief: as §1
hERG (KCNH2) = hERG (KCNH2) (Homo sapiens, UniProt Q12809); assay: Inhibition of human ERG expressed in HEK293 cells at 10 uM by fast patch clamp method; details: HEK293 cells expressing human ERG
hERG (KCNH2), sequence (Q12809 whole entry): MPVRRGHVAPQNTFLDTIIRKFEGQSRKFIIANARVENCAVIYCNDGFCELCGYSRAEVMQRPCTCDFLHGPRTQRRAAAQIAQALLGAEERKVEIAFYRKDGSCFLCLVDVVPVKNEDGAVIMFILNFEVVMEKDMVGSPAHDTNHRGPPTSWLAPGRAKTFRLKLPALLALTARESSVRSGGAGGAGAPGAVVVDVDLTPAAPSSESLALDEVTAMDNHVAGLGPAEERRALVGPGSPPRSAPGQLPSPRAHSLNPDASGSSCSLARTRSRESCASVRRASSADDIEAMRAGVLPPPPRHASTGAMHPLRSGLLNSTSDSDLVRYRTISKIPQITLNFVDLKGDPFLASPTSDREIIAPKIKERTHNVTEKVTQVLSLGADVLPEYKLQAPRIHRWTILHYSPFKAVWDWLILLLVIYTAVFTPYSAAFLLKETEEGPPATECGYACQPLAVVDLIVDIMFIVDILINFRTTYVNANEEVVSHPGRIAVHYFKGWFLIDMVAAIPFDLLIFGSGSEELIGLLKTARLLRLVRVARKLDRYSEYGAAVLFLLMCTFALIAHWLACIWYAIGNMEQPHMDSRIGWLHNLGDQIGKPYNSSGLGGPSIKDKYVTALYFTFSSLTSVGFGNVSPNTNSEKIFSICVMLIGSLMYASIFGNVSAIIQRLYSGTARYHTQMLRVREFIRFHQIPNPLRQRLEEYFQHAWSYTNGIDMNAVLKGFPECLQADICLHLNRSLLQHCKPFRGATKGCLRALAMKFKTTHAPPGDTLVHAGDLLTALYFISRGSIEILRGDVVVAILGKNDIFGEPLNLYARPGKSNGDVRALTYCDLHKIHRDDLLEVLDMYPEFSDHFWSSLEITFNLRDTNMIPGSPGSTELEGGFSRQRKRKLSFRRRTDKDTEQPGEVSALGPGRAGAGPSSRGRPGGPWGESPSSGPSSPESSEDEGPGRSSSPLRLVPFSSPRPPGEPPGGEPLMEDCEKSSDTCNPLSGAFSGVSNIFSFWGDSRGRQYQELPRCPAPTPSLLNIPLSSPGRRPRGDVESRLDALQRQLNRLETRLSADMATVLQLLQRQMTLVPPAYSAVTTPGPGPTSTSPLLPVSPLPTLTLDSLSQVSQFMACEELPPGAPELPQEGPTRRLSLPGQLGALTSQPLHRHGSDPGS

Schistosoma mansoni [13] = assay: Antischistosomal activity against Schistosoma mansoni assessed as induction of parasite sluggish movement after 16 hrs; assay type: functional, organism-based; method in brief: as §1
Schistosoma mansoni [14] = assay: Antischistosomal activity against Schistosoma mansoni assessed as induction of parasite sluggish movement after 8 hrs; assay type: functional, organism-based; method in brief: as §1
Schistosoma mansoni [15] = assay: Antischistosomal activity against Schistosoma mansoni assessed as induction of parasite mortality after 72 hrs; assay type: functional; design: concentration or dose not given beside the values; method in brief: as §1
[16] = target: T1, Thioredoxin reductase 1, cytoplasmic (Rattus norvegicus, UniProt O89049); assay: Inhibition of rat recombinant TrxR1 after 10 mins
T1 sequence (O89049 whole entry): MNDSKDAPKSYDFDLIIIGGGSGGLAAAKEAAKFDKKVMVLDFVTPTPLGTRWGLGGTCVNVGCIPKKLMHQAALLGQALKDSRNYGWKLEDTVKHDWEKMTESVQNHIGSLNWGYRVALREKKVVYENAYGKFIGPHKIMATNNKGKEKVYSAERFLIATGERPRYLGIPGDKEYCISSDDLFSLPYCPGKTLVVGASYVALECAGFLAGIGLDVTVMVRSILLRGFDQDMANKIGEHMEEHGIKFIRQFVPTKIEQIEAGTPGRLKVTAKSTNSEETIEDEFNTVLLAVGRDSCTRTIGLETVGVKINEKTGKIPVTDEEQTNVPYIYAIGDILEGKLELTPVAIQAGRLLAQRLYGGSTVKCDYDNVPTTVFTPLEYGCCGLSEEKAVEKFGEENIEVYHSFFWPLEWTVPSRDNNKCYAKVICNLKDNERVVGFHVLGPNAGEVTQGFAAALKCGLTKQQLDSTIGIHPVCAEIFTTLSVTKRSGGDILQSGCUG

[17] = Induction of nitric oxide release at 10 uM in presence of cysteine; assay type: physicochemical
[18] = Induction of nitric oxide release at 10 uM in presence of Schistosoma mansoni recombinant TGR and NADPH; assay type: functional
Schistosoma mansoni [19] = assay: Antischistosomal activity against Schistosoma mansoni assessed as induction of parasite curling after 8 hrs; assay type: functional, organism-based; method in brief: as §1
[20] = target: T2, Glutathione reductase, mitochondrial (Homo sapiens, UniProt P00390); assay: Inhibition of human recombinant GR after 15 mins in presence of NADPH
T2 sequence (P00390 whole entry): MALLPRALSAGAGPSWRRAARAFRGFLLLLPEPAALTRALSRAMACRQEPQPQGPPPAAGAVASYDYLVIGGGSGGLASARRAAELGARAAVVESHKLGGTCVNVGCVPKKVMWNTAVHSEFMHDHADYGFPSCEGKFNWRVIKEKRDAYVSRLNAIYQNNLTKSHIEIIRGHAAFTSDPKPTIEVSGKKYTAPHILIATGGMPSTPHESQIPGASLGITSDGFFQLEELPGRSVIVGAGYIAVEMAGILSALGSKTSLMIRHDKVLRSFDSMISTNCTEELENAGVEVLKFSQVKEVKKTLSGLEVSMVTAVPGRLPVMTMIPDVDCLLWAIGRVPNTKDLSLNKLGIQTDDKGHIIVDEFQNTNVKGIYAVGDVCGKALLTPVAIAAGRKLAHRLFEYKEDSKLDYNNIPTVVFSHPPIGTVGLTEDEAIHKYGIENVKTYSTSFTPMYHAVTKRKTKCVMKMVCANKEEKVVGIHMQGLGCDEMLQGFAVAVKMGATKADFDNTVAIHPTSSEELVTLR

[21] = Induction of nitric oxide release at 10 uM in presence of Schistosoma mansoni recombinant TGR; assay type: functional
Schistosoma mansoni [22] = assay: Antischistosomal activity against Schistosoma mansoni assessed as induction of parasite mortality after 8 hrs; assay type: functional; design: concentration or dose not given beside the values; method in brief: as §1
Schistosoma mansoni [23] = assay: Antischistosomal activity against Schistosoma mansoni assessed as induction of parasite sluggish movement after 4 hrs; assay type: functional, organism-based; method in brief: as §1
Schistosoma mansoni [24] = assay: Antischistosomal activity against Schistosoma mansoni assessed as induction of parasite curling after 4 hrs; assay type: functional, organism-based; method in brief: as §1
[25] = target: T3, Thioredoxin glutathione reductase (Schistosoma mansoni, UniProt Q962Y6); assay: Inhibition of Schistosoma mansoni TGR
T3 sequence (Q962Y6 whole entry): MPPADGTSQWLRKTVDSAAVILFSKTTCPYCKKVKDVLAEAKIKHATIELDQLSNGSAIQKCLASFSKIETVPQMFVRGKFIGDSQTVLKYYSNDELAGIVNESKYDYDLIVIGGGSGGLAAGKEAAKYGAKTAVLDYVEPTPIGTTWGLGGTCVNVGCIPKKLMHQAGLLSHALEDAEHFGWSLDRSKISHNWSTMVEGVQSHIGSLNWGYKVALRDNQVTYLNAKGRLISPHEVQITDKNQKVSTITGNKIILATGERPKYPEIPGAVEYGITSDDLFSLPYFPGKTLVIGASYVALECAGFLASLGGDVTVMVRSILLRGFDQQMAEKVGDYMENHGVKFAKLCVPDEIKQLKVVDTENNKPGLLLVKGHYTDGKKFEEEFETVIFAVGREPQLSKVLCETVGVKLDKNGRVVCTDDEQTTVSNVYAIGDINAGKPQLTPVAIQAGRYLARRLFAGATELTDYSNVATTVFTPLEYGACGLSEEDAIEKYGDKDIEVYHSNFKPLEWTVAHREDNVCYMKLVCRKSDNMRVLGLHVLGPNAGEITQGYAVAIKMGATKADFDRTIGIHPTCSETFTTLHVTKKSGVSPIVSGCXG

Schistosoma mansoni [26] = assay: Antischistosomal activity against Schistosoma mansoni assessed as induction of parasite sluggish movement after 24 hrs; assay type: functional, organism-based; method in brief: as §1
Schistosoma mansoni [27] = assay: Antischistosomal activity against Schistosoma mansoni assessed as induction of parasite sluggish movement after 48 hrs; assay type: functional, organism-based; method in brief: as §1

Compound	Activity (Schistosoma mansoni [2])	solubility [3] [µM]	Activity (Schistosoma mansoni [8])	Activity (Schistosoma mansoni [9])	Activity (Schistosoma mansoni [10])	Activity (Schistosoma mansoni [12]) [%]	inhibition at 10 µM (hERG (KCNH2)) [%]	Activity (Schistosoma mansoni [15]) [%]	IC50 [16] [µM]	Activity [17] [%]	Activity [18] [%]	IC50 [20] [µM]	Activity [21] [%]	Activity (Schistosoma mansoni [22])	further results
N#Cc1c(-c2cc(F)cc(-c3no[n+]([O-])c3C#N)c2)no[n+]1[O-]	55%	89.1 (≈ 28 µg/mL)	inactive	78%	inactive	100	29.4	–	–	–	–	–	–	–	Papp (Caco-2 [1]): 2.7 ×10⁻⁶ cm/s; Papp (Caco-2 [4]): 7.9 ×10⁻⁶ cm/s; remaining at 1 h [5]: 51%; logD [6]: 2.91; Activity [7]: Active; remaining at 1 h [11]: 20%
N#Cc1c(-c2ccc(-c3ccccc3)cc2)no[n+]1[O-]	–	–	inactive	Active	inactive	40	–	45	–	–	–	–	–	–	Activity (Schistosoma mansoni [13]): Active; Activity (Schistosoma mansoni [14]): Active
N#Cc1c(-c2ccc(F)c(Br)c2)no[n+]1[O-]	Active	–	inactive	5%	inactive	75	–	100	250	69	19	> 50	2	–	Activity (Schistosoma mansoni [19]): Active
N#Cc1c(-c2cccc(Cl)c2)no[n+]1[O-]	20%	–	–	64%	inactive	80	–	100	< 12.5	50	12	35.7	1	15%	Activity (Schistosoma mansoni [23]): Active
N#Cc1c(-c2ccccc2)no[n+]1[O-] [FUROXAN]	–	–	–	–	inactive	–	–	–	–	–	15	–	1.5	–	Activity (Schistosoma mansoni [24]): Active; Activity [7]: Active
N#Cc1c(-c2cccs2)no[n+]1[O-]	25%	240 (≈ 46.4 µg/mL)	inactive	25%	inactive	100	3.4	100	–	20	2	–	1	–	Papp (Caco-2 [1]): 9 ×10⁻⁶ cm/s; remaining at 1 h [5]: 64%; remaining at 1 h [11]: 1%; IC50 [25]: 3.5 µM
N#Cc1c(-c2ccc(Br)cc2)no[n+]1[O-]	60%	18.6 (≈ 4.95 µg/mL)	–	100%	inactive	100	5.5	100	250	68	19	> 50	4	39%	Papp (Caco-2 [1]): 4.8 ×10⁻⁶ cm/s; Papp (Caco-2 [4]): 7.9 ×10⁻⁶ cm/s; Activity (Schistosoma mansoni [23]): Active; remaining at 1 h [5]: 67%; logD [6]: 3.1; remaining at 1 h [11]: 10%
O=Cc1c(-c2ccccc2)no[n+]1[O-]	inactive	–	inactive	–	inactive	3	–	5	< 12.5	9	7	35.2	1	inactive	Activity (Schistosoma mansoni [26]): Active
Cc1c(-c2ccccc2)no[n+]1[O-]	inactive	–	inactive	inactive	inactive	–	–	5	> 400	2	< 1	> 50	< 1	inactive	Activity [7]: inactive; Activity (Schistosoma mansoni [27]): Active
N#Cc1c(-c2ccc(O)cc2)no[n+]1[O-]	15%	–	inactive	40%	inactive	60	–	100	> 400	–	–	> 50	–	–	Activity (Schistosoma mansoni [14]): Active
N#Cc1c(-c2cccc(-c3no[n+]([O-])c3C#N)c2)no[n+]1[O-]	60%	5 (≈ 1.48 µg/mL)	–	100%	inactive	100	7.8	–	150	–	–	> 50	–	45%	Activity (Schistosoma mansoni [24]): Active
